The record followed here is the RNAGym collection of RNA variant scans (doi:10.1126/science.aae0568).

Sequences and labels used below:
B1: tRNA (parent)
chain: GUUCCGUUGGCGUAAUGGUAACGCGUCUCCCUCCUAAGGAGAAGACUGCGGGUUCGAGUCCCGUACGGAACG

Fewer inactive variants are shown than the library holds.

Variants of B1 are the subject of this data set. The experiment in a line: yeast fitness relative to wild type (ratio to wild type); higher = fitter; tRNA-Arg(CCU), competitive growth, 37 C, YPD. An outline of the steps:
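Changes in genotype frequencies gave Darwinian fitness relative to wild type. Frequencies were read by 100-nucleotide paired-end sequencing of gene amplicons before and after pooled Saccharomyces cerevisiae strains, carrying tRNA-Arg(CCU) gene variants at the native locus, were competed in YPD at 37°C for 24 hours in six replicates. A genotype was kept only with ≥ 100 starting reads, and estimates < 0.5 were set to 0.5.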
Take A57U A69U A70C: the yeast fitness was at most 0.5.

On to C60G C66G, for which the yeast fitness came to 0.576. With G68A A69U, the yeast fitness was 0.791. For G68A A69G, the yeast fitness was found to be 0.827. Consider C61A U64C, for which the yeast fitness came to 0.801.

C61G G67C: the yeast fitness came out at 0.61. Turning to C61G G67A, the yeast fitness stood at 0.592. The value for G63C C66U was 0.666; that for G63C C66G was 0.709.

G58A U59C: the yeast fitness came out at 0.971.

As for G58A C61U, the yeast fitness stood at 1.03.

In the case of U59C G68C, the yeast fitness amounted to 0.765.

Turning to G58A A70G, the yeast fitness stood at 0.949. The value for G58A A70C was 1.01. As to C60G C61G, the yeast fitness is at most 0.5. The value for C60G C61U was 0.626. The value for C61A G67A A69C was 0.524; that for C61G U64G was 0.651.

For the variant C61G U64C, the yeast fitness turned out to be 0.579.

On to C61U U64G, for which the yeast fitness was 0.674. The value for C60G C61U G63A was at most 0.5; that for U59G C60A was 0.509. The value for C61G A65U was 0.651; that for C62U G68C was 0.812. The value for C62A G68A was 0.797.

As to C62A G68C, the yeast fitness turned out to be 0.875. Turning to A57U G67A, the yeast fitness was found to be 0.84. The value for U64C G68U was 1.01; that for U59A C61U was 0.711. In the case of U59A C61G, the yeast fitness was 0.62.

For the variant C60G G63A A65U C66U, the yeast fitness is at most 0.5. The value for C60G A70G was 0.58; that for C60G A70C was 0.66; that for C60G A70U was 0.624.

For G68A A70U, the yeast fitness was 1.21. The value for G68A A70C was 0.861; that for C61U A65C was 0.864; that for G63A A70G was 0.804. As for G67A G68A, the yeast fitness was 0.85. Consider U59C A69C, for which the yeast fitness was 0.968. The value for G58C G68A A70G was at most 0.5. Turning to C62G G68C, the yeast fitness is 0.592. The value for C62G G68U was 0.707; that for C62G G68A was 0.56; that for U64A A70U was 0.884. U64A A70G: the yeast fitness was determined as 0.711. Take G63C G67C: the yeast fitness was 0.605. As to G63C G67U, the yeast fitness was 0.677. Turning to U64A A69G, the yeast fitness was 0.719. The value for G63U C66A A69U was at most 0.5; that for A69G A70U was 0.99; that for C61U G67C was 0.892.

For C66U G67C, the yeast fitness was 0.934.

As for C66A A69U, the yeast fitness was found to be 0.693. Turning to G58A G63C, the yeast fitness is 0.784. G58A G63A: the yeast fitness turned out to be 0.954. Regarding C62G A70G, the yeast fitness is 0.752. The value for C62G A70U was 0.637; that for G58C U64A A69G was 0.61. The value for G58C U64A A69C was 0.514; that for G67U A70U was 0.933. The value for U59A C62A was 0.657; that for U59A C62G was 0.563. Turning to C60U C62U, the yeast fitness came out at 0.659. The value for G63C A70C was 0.744.

Take G58A C62A: the yeast fitness came to 0.904. The value for G58A C62U was 1.07; that for C66G A69C was 0.782. The value for C66G A69U was 0.746. Turning to A65U A69C, the yeast fitness is 0.845. A65U A69U: the yeast fitness worked out at 0.967. The value for G63A C66U was 0.826; that for G58A C61U A70G was 1.02. The value for C60U G68C was 0.752; that for U64A A65G G67U was 0.709; that for U59A A69C was 0.914. The value for G58A G68U A70G was 0.601.

On to G58C A65U, for which the yeast fitness was 0.88.

For the variant G58C A65G, the yeast fitness was found to be 0.933.

As to G58C A65C, the yeast fitness turned out to be 0.867. The value for C60U A65G was 0.86.

C60U A65U: the yeast fitness was 0.816. The value for C60U A65C was 0.764. The value for A65C A69G was 0.939; that for A65C A69C was 0.727.

Consider A65C A69U, for which the yeast fitness was found to be 0.921.

As for U59C C62A, the yeast fitness was 0.75. The value for C61A C66U A69C was 0.601; that for A57U G68A was 0.658.

For the variant A57U G68U, the yeast fitness came out at 0.769. The value for A57U U59A A69C was 0.654; that for C62U A65G was 0.886; that for C62U A65C was 0.914.

For the variant C62U A70C, the yeast fitness is 0.91. The value for C60U C61A was 0.659; that for C60U C61U was 0.717. The value for A65U G67A was 0.839; that for A57G G63A was 0.879; that for G58A U64C was 0.976.

For G58A U64G, the yeast fitness was 1.01. The value for C60A A70U was 0.68; that for G68U A69G was 0.998. The value for C60U A70U was 0.655; that for C60U A70C was 0.732; that for A57G U64C was 0.979.

Regarding A57G U64A, the yeast fitness was found to be 0.755. As to A57G U64G, the yeast fitness turned out to be 0.841. The value for C60G A69G was 0.597; that for A57G G68A was 0.944; that for A57G G68C was 0.857. The value for C62A A69U was 0.652. The value for C62A A69C was 0.78.

On to C62U, for which the yeast fitness was found to be 0.994.

As for C62A, the yeast fitness amounted to 0.72. For the variant C62G, the yeast fitness turned out to be 0.924. The value for G58A G63A A65C was 0.584; that for A57U C61G was 0.592. The value for A57U C61A was 0.528. The value for A57U C60A was 0.54; that for A57U C60G was 0.532; that for C66G A70U was 0.724. As to G58A G67C A69C, the yeast fitness turned out to be 0.542. The value for U64A A65C G68A was 0.526; that for G68C A69C was 0.786; that for G68C A69G was 0.945.

Regarding G68C A69U, the yeast fitness was found to be 0.711. The value for U59A A65C was 0.892; that for U59C G67A was 0.835.

As to U64G C66U, the yeast fitness is 0.669. For the variant A57G G67A A70U, the yeast fitness was at most 0.5.

In the case of C60G A65G, the yeast fitness is 0.755.

Regarding G63A G67U, the yeast fitness stood at 0.686. The value for A57U U64C was 0.783; that for C60G was 0.664; that for C60A was 0.613. The value for C60U was 0.779; that for C61G A69G was 0.567. The value for C61G A69C was 0.748; that for A65C A70U was 1.06; that for A65C A70G was 1.06. Consider A57G G67C, for which the yeast fitness stood at 0.932. For G63C G68C, the yeast fitness was 0.761. The value for G63C G68U was 0.568. The value for U59A G67C was 0.813; that for A70C was 1.04.

In the case of A70G, the yeast fitness was 0.999. The value for A70U was 1.02; that for C60G C62U was 0.743; that for U59A A70G was 0.975. The value for U59A A70U was 0.91; that for G58C U59A G67C was 0.556. As for C60A C62U, the yeast fitness came out at 0.624. As for C60U G63C, the yeast fitness turned out to be 0.572.

On to C66A G67A, for which the yeast fitness was determined as 0.557. Turning to G63A U64G, the yeast fitness was 0.8. Consider U59G A69G, for which the yeast fitness worked out at 1. The value for U59G A69C was 0.653; that for U59C A65U was 0.96. With U59C A65G, the yeast fitness was 0.938. The value for G68C A70C was 0.837. The value for C60U U64A was 0.656. The value for U59A U64A was 0.73.
